The values that follow come from publication PMC2729689 (Hypertension, 2009).

“Also recorded” adds a separate entry of the source. Where no end group is shown, it is not given here.

Data set [1] deals with anesthetized rats (male Sprague Dawley). As to the kind of experiment: Urinary sodium excretion. Format: in vivo, rat.
In data set [2] the target is GC-C (GC-C-expressing T84 cell line) (Homo sapiens, UniProt P25092). As to the kind of experiment: T84 cell-based cyclic GMP bioassay. The gist of the method:
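Test peptide diluted into bioassay medium (1 mM IBMX, 137 mM NaCl, 5.4 mM KCl, 1.3 mM CaCl2, 1.0 mM MgSO4, 4.2 mM NaHCO3, phosphates, phenol red, 10 mM HEPES), pH readjusted to 7.0 if required, then applied to T84 cells for 30 min. Cells lysed; cyclic GMP measured by radioimmunoassay. Concentration-response data fitted with the log(agonist) vs response equation.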

For another data set, the system named is kidney. Conditions: cited from earlier work.
The conditions of data set [3]: rat, mouse, and opossum forms; 37° C and neutral pH; cited from earlier work.
Data set [4] concerns chymotrypsin-like activity in the kidney. The note with it: cited from earlier work.
The subject of data set [5] is GC-C knockout mouse kidneys. The note with it: cited from earlier work.
Data set [6] deals with GC-C knockout mouse intestine. Conditions: cited from earlier work.

Chain of GC-C (GC-C-expressing T84 cell line) (P25092 24-1073): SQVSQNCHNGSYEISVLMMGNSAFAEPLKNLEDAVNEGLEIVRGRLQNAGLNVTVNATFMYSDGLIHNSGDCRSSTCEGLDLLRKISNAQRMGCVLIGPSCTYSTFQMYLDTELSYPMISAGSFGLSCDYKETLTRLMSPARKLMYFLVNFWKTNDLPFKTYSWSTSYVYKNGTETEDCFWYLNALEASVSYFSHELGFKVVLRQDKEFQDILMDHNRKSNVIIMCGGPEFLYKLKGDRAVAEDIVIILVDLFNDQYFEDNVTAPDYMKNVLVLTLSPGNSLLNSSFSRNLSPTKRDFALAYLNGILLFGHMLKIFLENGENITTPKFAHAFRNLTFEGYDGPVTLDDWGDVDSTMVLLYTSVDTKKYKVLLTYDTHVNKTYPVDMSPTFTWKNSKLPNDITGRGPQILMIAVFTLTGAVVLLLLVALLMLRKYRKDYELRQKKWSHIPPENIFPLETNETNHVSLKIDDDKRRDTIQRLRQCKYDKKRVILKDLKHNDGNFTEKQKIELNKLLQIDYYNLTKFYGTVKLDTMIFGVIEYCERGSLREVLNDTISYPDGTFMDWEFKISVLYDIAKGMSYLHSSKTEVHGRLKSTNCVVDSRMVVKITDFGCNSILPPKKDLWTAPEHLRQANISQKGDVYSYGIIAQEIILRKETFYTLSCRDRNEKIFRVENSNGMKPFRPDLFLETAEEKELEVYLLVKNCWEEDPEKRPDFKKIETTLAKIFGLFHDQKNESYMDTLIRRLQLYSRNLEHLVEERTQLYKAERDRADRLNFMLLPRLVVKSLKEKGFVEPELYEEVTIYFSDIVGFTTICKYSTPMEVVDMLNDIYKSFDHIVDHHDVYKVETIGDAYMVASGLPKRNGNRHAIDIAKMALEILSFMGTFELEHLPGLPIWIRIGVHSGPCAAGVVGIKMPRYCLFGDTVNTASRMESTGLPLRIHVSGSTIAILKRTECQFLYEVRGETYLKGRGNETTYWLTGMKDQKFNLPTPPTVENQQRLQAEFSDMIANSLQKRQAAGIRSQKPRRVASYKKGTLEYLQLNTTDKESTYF

For “CCELCCNPACTGCY (also: bicyclic or more (positions not given here)) [ST-core]”, in data set [1] (iv infusion, cumulative 3 hour, Figure 6b, words), the “natriuretic effect compared with huUgnA” value is “the maximal natriuresis elicited by ST-core was slightly less and the response was shifted to the right; also recorded: right-shifted, but otherwise quite similar to those evoked by huUgnA”. The “pharmacological profile of the renal responses (rank order)” value in data set [1] (rat, in vivo) is recorded as “huUgnB ≥ huUgnA ≈ ST core, with physiological antagonism by huUgnA at high concentration”. Further, in data set [2] (T84 cells, no reference or data printed), the “EC50 for cyclic GMP stimulation relative to huUgnA (fold lower)” value was “about 10 fold”. Besides, in data set [2] (described as well-established), the “pharmacological profile of GC-C-mediated responses (rank order)” value was “ST core > huUgnA >> huUgnB, with all three peptides acting as pure agonists”.

On to “guanylin (PGTCEICAYAACTGC; ends and bridges not checked; cysteine pairing not given here; UniProt Q02747 101-115, looked up) [Gn]”, for which the “kaliuretic activity, Gn versus Ugn” value in the data set with kidney (words) was “more kaliuretic than Ugn”. Besides, in data set [3], the “rate of interconversion of the two conformations” value is listed as 1–2 cycles per sec. In addition, the “susceptibility to proteolytic digestion” value in data set [4] (chymotrypsin-like activity in the kidney) was “susceptible to proteolytic digestion”. For the same substance, the detectability in urine entry in data set [4] is on record as “undetectable in urine”.

As to “rat Ugn: rat form of uroguanylin; A and B forms interconvert rapidly (TDECELCINVACTGC; not fully specified (bridges); ends and bridges not checked; UniProt P70668 92-106, looked up)”, the “natriuretic response from the kidneys” value in data set [5] was “apparently full natriuretic responses”. For the same substance, in data set [6], the “secretory response from the intestine” value is reported as “only small, residual secretory responses”.

“uroguanylin (NDDCELCVNVACTGCL; ends and bridges not checked; cysteine pairing not given here; UniProt Q16661 97-112, looked up) [Ugn]”: in the data set with kidney (every preparation that has been examined), the “natriuretic, kaliuretic, diuretic effect” value was “natriuretic, kaliuretic, and diuretic in every preparation that has been examined”. Further, in the data set with kidney (words), the “natriuretic potency, Ugn versus Gn” value is “a more potent natriuretic factor than Gn”. Moreover, the “rate of interconversion of the two conformations” value in data set [3] is given as 1–2 cycles per sec.
